ChEMBL document CHEMBL1146100, “Refinement of the benzodiazepine receptor site topology by structure-activity relationships of new N-(heteroarylmethyl)indol-3-ylglyoxylamides” (J Med Chem, 2006)

Legend:
[1] = molecular target: GABA-A receptor; anion channel; experiment: Displacement of [3H]flumazenil from GABA-A receptor in bovine brain membranes; type: cell membranes, Bos taurus
[2] = molecular target: GABA A receptor alpha-2/beta-2/gamma-2 (Rattus norvegicus) (UniProt P18508+P23576+P63138); experiment: Inhibition of [3H]flumazenil binding to rat GABA-Aalpha2 receptor plus beta-2-gamma-2 at 10 uM in HEK293 cells; type: cell-based
[3] = molecular target: GABA-A receptor; alpha-1/beta-2/gamma-2 (Rattus norvegicus, UniProt P18508+P62813+P63138); experiment: Displacement of [3H]flumazenil from rat GABA-Aalpha1 receptor plus beta-2-gamma-2 in HEK293 cells; type: cell-based
Outline: (§1)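 Membranes from HEK293 cells stably expressing rat GABA-A subtypes (37 °C, 5% CO2, DMEM/F-12 with 10% FBS). Cells harvested, homogenized in 10 mM potassium phosphate pH 7.4, centrifuged at 48 000g for 30 min at 4 °C, washed twice, resuspended in the same buffer plus 100 mM KCl. Incubated with 1-2 nM [3H]flumazenil for 1 h at 4 °C to equilibrium. Nonspecific binding defined with 10^-5 M diazepam.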

[4] = molecular target: GABA A receptor alpha-5/beta-3/gamma-2 (Rattus norvegicus, UniProt P18508+P19969+P63079); experiment: Displacement of [3H]flumazenil from rat GABA-Aalpha5 receptor plus beta-3-gamma-2 in HEK293 cells; type: cell-based; outline: as §1
[5] = molecular target: GABA A receptor alpha-2/beta-2/gamma-2 (Rattus norvegicus, UniProt P18508+P23576+P63138); experiment: Displacement of [3H]flumazenil from rat GABA-Aalpha2 receptor plus beta-2-gamma-2 in HEK293 cells; type: cell-based; outline: as §1
[6] = molecular target: GABA A receptor alpha-5/beta-3/gamma-2 (Rattus norvegicus) (UniProt P18508+P19969+P63079); experiment: Inhibition of [3H]flumazenil binding to rat GABA-Aalpha5 receptor plus beta-3-gamma-2 at 10 uM in HEK293 cells; type: cell-based

Chain of GABA A receptor alpha-2/beta-2/gamma-2 (P18508 whole entry): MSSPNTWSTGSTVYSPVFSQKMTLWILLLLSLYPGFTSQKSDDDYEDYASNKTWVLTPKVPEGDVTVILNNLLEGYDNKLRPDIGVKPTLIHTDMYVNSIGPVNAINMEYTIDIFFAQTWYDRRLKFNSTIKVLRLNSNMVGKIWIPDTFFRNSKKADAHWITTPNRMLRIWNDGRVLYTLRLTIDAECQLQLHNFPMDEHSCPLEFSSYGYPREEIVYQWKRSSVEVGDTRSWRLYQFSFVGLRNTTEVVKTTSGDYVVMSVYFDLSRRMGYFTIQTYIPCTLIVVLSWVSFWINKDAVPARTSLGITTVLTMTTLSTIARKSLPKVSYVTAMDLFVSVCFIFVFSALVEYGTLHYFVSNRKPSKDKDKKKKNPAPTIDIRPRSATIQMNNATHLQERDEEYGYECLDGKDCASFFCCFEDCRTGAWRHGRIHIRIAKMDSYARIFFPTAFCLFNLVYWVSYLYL
Chain of GABA A receptor alpha-2/beta-2/gamma-2 (P23576 whole entry): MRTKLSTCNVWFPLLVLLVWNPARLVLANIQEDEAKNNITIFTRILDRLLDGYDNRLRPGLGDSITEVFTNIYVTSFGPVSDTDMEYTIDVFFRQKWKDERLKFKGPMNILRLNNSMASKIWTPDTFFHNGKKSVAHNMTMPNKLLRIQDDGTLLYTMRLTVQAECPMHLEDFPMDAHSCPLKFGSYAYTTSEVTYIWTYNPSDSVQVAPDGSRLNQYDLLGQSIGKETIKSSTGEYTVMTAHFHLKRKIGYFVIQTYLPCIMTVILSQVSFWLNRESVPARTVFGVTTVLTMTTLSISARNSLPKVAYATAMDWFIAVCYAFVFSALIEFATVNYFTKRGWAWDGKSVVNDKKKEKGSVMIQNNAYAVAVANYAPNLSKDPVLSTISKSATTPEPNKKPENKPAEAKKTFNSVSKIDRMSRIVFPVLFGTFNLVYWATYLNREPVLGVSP
Chain of GABA A receptor alpha-2/beta-2/gamma-2 (P63138 whole entry): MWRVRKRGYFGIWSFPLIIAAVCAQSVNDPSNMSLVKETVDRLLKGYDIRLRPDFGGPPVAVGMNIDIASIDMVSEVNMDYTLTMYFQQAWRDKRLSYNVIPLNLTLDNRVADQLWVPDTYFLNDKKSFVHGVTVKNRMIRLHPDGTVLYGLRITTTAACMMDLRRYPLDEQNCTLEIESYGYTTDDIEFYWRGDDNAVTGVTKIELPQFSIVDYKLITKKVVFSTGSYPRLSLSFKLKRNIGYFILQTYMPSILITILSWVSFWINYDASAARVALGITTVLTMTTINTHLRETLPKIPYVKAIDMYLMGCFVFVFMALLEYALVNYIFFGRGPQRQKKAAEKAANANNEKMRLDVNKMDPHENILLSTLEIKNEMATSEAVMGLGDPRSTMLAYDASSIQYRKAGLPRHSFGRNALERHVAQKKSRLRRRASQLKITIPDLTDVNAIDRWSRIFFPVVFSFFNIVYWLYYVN
Chain of GABA A receptor alpha-5/beta-3/gamma-2 (P18508 whole entry): as the sequence (P18508 whole entry) above
Chain of GABA A receptor alpha-5/beta-3/gamma-2 (P19969 whole entry): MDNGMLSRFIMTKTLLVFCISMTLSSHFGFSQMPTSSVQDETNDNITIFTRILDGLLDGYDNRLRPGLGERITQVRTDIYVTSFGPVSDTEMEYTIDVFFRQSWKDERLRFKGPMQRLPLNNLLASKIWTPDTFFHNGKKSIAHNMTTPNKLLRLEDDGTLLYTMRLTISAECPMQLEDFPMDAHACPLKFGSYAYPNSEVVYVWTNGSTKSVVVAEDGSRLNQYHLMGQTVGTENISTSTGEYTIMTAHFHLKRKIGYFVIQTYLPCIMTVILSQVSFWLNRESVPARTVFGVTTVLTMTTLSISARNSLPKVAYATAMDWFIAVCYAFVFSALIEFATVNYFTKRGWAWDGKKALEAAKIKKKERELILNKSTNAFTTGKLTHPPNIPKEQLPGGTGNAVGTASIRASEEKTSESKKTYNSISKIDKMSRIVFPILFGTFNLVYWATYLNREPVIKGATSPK
Chain of GABA A receptor alpha-5/beta-3/gamma-2 (P63079 whole entry): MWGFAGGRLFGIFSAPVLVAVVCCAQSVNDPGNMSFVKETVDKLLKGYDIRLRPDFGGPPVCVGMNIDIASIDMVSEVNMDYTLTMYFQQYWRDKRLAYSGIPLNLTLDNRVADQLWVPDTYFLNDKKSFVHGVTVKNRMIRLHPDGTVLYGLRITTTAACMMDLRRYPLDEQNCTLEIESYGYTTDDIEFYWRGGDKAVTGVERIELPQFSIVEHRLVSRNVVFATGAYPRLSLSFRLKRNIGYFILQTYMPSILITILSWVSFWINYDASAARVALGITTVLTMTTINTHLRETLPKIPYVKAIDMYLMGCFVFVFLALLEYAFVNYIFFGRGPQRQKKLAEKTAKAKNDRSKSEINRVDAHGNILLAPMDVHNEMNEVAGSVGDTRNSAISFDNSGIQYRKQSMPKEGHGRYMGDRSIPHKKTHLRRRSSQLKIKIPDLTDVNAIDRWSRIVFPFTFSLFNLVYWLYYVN
Chain of GABA-A receptor; alpha-1/beta-2/gamma-2 (P18508 whole entry): as the sequence (P18508 whole entry) above
Chain of GABA-A receptor; alpha-1/beta-2/gamma-2 (P62813 whole entry): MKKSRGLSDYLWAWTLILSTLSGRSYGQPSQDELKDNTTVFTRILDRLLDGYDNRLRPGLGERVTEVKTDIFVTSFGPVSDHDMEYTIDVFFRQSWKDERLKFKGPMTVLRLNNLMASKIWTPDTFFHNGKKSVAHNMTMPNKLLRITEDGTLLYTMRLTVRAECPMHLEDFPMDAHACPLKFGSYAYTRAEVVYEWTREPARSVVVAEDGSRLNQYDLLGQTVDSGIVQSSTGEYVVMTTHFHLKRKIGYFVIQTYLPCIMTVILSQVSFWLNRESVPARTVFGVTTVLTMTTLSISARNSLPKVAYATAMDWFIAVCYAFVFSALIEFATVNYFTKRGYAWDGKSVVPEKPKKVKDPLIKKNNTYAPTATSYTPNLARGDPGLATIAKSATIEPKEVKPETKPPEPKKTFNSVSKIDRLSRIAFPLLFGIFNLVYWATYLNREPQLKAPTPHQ
Chain of GABA-A receptor; alpha-1/beta-2/gamma-2 (P63138 whole entry): as the sequence (P63138 whole entry) above

Row | Ki [1] [nM] | Compound | further results
1 | 4590 | Cn1cccc1CNC(=O)C(=O)c1c[nH]c2ccccc12 | 
2 | 285 | O=C(NCc1cccs1)C(=O)c1c[nH]c2ccccc12 | 
3 | 15.6 | Cc1ccc(CNC(=O)C(=O)c2c[nH]c3ccc([N+](=O)[O-])cc23)o1 | 
4 | 204 | O=C(NCc1cc[nH]c1)C(=O)c1c[nH]c2ccccc12 | inhibition [2]: 46%; Ki [3]: 272 nM; Ki [4]: 681 nM
5 | 1130 | O=C(NCc1cc2ccccc2[nH]1)C(=O)c1c[nH]c2ccccc12 | 
6 | 105 | O=C(NCc1cccnc1)C(=O)c1c[nH]c2ccccc12 | 
7 | 21 | O=C(NCc1cc[nH]c1)C(=O)c1c[nH]c2ccc([N+](=O)[O-])cc12 | Ki [3]: 9.2 nM; Ki [5]: 154 nM; Ki [4]: 1600 nM
8 | 483 | O=C(NCc1cccnc1)C(=O)c1c[nH]c2ccc([N+](=O)[O-])cc12 | 
9 | 22 | O=C(NCc1ccoc1)C(=O)c1c[nH]c2ccc([N+](=O)[O-])cc12 | inhibition [6]: 9%; Ki [3]: 56.6 nM; Ki [5]: 236 nM
10 | 447 | O=C(NCc1ccoc1)C(=O)c1c[nH]c2ccccc12 | 
11 | 249 | Cc1ccc(CNC(=O)C(=O)c2c[nH]c3ccccc23)o1 | 
12 | 531 | O=C(NCc1ccc[nH]1)C(=O)c1c[nH]c2ccccc12 | inhibition [2]: 47%; Ki [3]: 271 nM; Ki [4]: 1500 nM
13 | 134 | Cn1cccc1CNC(=O)C(=O)c1c[nH]c2ccc([N+](=O)[O-])cc12 | 
14 | 33 | O=C(NCc1ccc[nH]1)C(=O)c1c[nH]c2ccc([N+](=O)[O-])cc12 | inhibition [6]: 5%; Ki [3]: 73.5 nM; Ki [5]: 585 nM
15 | 324 | O=C(NCc1ccco1)C(=O)c1c[nH]c2ccccc12 | 
16 | 128 | O=C(NCc1cccs1)C(=O)c1c[nH]c2ccc([N+](=O)[O-])cc12 | 
17 | 148 | O=C(NCc1ccsc1)C(=O)c1c[nH]c2ccc([N+](=O)[O-])cc12 | 
18 | 426 | O=C(NCc1ccncc1)C(=O)c1c[nH]c2ccccc12 | 
19 | > 10000 | O=C(NCc1ncc[nH]1)C(=O)c1c[nH]c2ccc([N+](=O)[O-])cc12 | 
20 | 439 | O=C(NCc1ccccn1)C(=O)c1c[nH]c2ccc([N+](=O)[O-])cc12 | 
21 | 12.6 | O=C(NCc1ccco1)C(=O)c1c[nH]c2ccc([N+](=O)[O-])cc12 | inhibition [6]: 28%; Ki [3]: 20 nM; Ki [5]: 155 nM
22 | 770 | O=C(NCc1ccncc1)C(=O)c1c[nH]c2ccc([N+](=O)[O-])cc12 | 
23 | 1750 | O=C(NCc1ncc[nH]1)C(=O)c1c[nH]c2ccccc12 | 
24 | 6000 | O=C(NCc1ccccn1)C(=O)c1c[nH]c2ccccc12 | 
25 | 212 | O=C(NCc1ccsc1)C(=O)c1c[nH]c2ccccc12 | 
26 | > 10000 | O=C(NCc1cc2ccccc2[nH]1)C(=O)c1c[nH]c2ccc([N+](=O)[O-])cc12 | 
